ChEMBL document CHEMBL1123085, “Mechanism of the differentiating action of 25-hydroxyvitamin D3 endoperoxides in human myeloid leukemia cells (HL-60)” (1985)
Values joined by “and” are separate entries in the source; they are usually repeats but may differ in a detail not shown here. Equal entries are not always repeated.

Legend:
Format in all cases: functional
Mus musculus [1] = organism: Mus musculus; test: In vitro bone-reabsorbing activity was examined in fetal mouse calvaria prelabeled with 45 Ca at 120 nM concentration, Ca release
Summary of the method: (§1)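 Paired half fetal mouse calvaria, split along the midsagittal suture, were precultured 24 h at 37 °C under 5% CO₂ in air in BGJ medium containing 1 mg/mL bovine serum albumin. Halves were then moved to fresh medium with or without derivative for 6 more days. Bones were digested overnight in HCl, and ⁴⁵Ca in the medium and bone was counted. ⁴⁵Ca release % = medium/(medium+bone)×100, reported as treated/control ratio. Student's t test.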

Mus musculus [2] = organism: Mus musculus; test: In vitro bone-reabsorbing activity was examined in fetal mouse calvaria prelabeled with 45 Ca at 1.2 nM concentration, Ca release; summary of the method: as §1
Mus musculus [3] = organism: Mus musculus; test: In vitro bone-reabsorbing activity was examined in fetal mouse calvaria prelabeled with 45 Ca at 12 nM concentration, Ca release; summary of the method: as §1
Mus musculus [4] = organism: Mus musculus; test: In vitro bone-resorbing activity was examined in fetal mouse calvaria prelabeled with 45Ca at 1.2 nM concentration; summary of the method: as §1
Mus musculus [5] = organism: Mus musculus; test: In vitro bone-resorbing activity was examined in fetal mouse calvaria prelabeled with 45Ca at 12 nM concentration; summary of the method: as §1
Mus musculus [6] = organism: Mus musculus; test: In vitro bone-resorbing activity was examined in fetal mouse calvaria prelabeled with 45Ca at 120 nM concentration; summary of the method: as §1

| SMILES | T/C (Mus musculus [1]) | T/C (Mus musculus [2]) | T/C (Mus musculus [3]) | T/C (Mus musculus [4]) | T/C (Mus musculus [5]) | T/C (Mus musculus [6]) |
| --- | --- | --- | --- | --- | --- | --- |
| C=C1CC[C@H](O)C/C1=C/C=C1\CCC[C@]2(C)[C@@H]([C@H](C)CCCC(C)(C)O)CC[C@@H]12 [CALCIFEDIOL ANHYDROUS] | 1.74 | 1 | 1.33 | – | – | – |
| C[C@H](CCCC(C)(C)O)C1CCC2/C(=C/c3occ4c3CC(O)CC4)CCCC21C (stereo partly drawn) | – | – | – | 1.05 and 0.98 | 1.63 | 2.64 |
| C[C@H](CCCC(C)(C)O)C1CCC2/C(=C/C3OOCC4=C3C[C@@H](O)CC4)CCCC21C (stereo partly drawn) | 2.43 | – | 1.61 | – | – | – |
